The text below walks through data of ChEMBL document CHEMBL2016498, “Synthesis and antiviral activity of a series of 1'-substituted 4-aza-7,9-dideazaadenosine C-nucleosides” (Bioorg Med Chem Lett, 2012).

Some results are limits rather than exact numbers.

Data set [1] has as its system Hepatitis C virus. In words: Inhibition of Hepatitis C virus genotype 1b NS5B RNA-dependent RNA polymerase using [33P]ATP after 90 mins by phosphoimaging. The following applies: 1.5 h. Set-up: species or system Hepatitis C virus subtype 1b. In a few lines: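 Uses recombinant GT1b NS5B in 50 mM Tris–HCl pH 7.5 with 10 mM KCl, 1 mM DTT, 5 mM MgCl2, 0.2 unit/μL RNAsin and 0.01% BSA (final concentrations). 75 nM enzyme is pre-incubated with 4 ng/μL (50 nM) heteropolymer sshRNA template for 5 min at rt. Inhibitor is then added and incubated 5 min at RT.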

The test system of data set [2] is Vero. In words: Cytotoxicity against african green monkey Vero E6 cells by MTS assay. The class given is cell-based. The settings on record: chlorocebus sabaeus. In a few lines:
(§1)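 CC50 measured in the uninfected host cells used in each CPE assay. Compound cytotoxicity is read out by MTS dye reduction.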

The next data set concerns SARS-CoV. Nature of the data set: Antiviral activity against SARS coronavirus Toronto-2 infected in african green monkey Vero cells assessed as inhibition of virus induced cytopathic effect after 24 hrs by MTS assay. The class given is functional, organism-based. The following applies: Severe acute respiratory syndrome-related coronavirus, Toronto-2, Vero. (Cytopathic effects are the visible damage that an infection or toxin causes in cultured cells.)

The nature of data set [3]: (§2) Cytotoxicity against human HuH7 cells by MTS assay. The settings on record: HuH7 cells. The class given is cell-based, Huh-7. In general terms: Tetrazolium dyes change colour on reduction, which living cells bring about.
For a further data set, the system named is Influenza A virus. Nature of the data set: Antiviral activity against Influenza A virus H3N2 infected in MDCK cells assessed as inhibition of virus induced cytopathic effect after 24 hrs by MTS assay. The format is functional, organism-based.
Data set [4] can be described thus: Antiviral activity against Coxsackievirus A7 infected in human MRC5 cells assessed as inhibition of virus induced cytopathic effect after 24 hrs by MTS assay. The format is functional, cell-based. The following applies: Enterovirus A, MRC5, 24 h. In a few lines:
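Cytoprotection (CPE) assay in MRC-5 cells infected with Coxsackie A strain A7 or A21. MTS dye reduction read out both protection from virus-induced CPE and compound cytotoxicity, giving EC50 and CC50.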

In a further data set the test system is West Nile virus. In words: Antiviral activity against West nile virus NY99 infected in african green monkey Vero cells assessed as inhibition of virus induced cytopathic effect after 24 hrs by MTS assay. The format is functional, organism-based. The following applies: NY-99, Vero.
A further data set relates to dengue virus type 2. Nature of the data set: Antiviral activity against Dengue virus type 2 New Guinea C infected in african green monkey Vero E6 cells assessed as inhibition of virus induced cytopathic effect after 24 hrs by MTS assay. The class given is functional, organism-based.
A further data set has as its system MDCK. In words: Cytotoxicity against dog MDCK cells by MTS assay. The class given is cell-based, Canis lupus familiaris. In a few lines: as §1
For data set [5], the system named is Vero. In words: Cytotoxicity against african green monkey Vero cells by MTS assay. The format is cell-based. The following applies: chlorocebus sabaeus. The essentials: as §1
The test system of the next data set is Coxsackievirus A21. In words: Antiviral activity against Coxsackievirus A21 infected in human MRC5 cells assessed as inhibition of virus induced cytopathic effect after 24 hrs by MTS assay. The format is functional, organism-based. The settings on record: Enterovirus C, MRC5, 24 h. The essentials: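 EC50 taken from a cytoprotection (CPE) assay. Protection of virus-infected host cells is read out by MTS dye reduction. The Coxsackie A assay uses MRC-5 cells with strain A7 or A21.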

For the next data set, the system named is MRC5. Nature of the data set: Cytotoxicity against human MRC5 cells by MTS assay. The class given is cell-based. The essentials: as §1
The subject of a further data set is Human respirovirus 3. Nature of the data set: Antiviral activity against Parainfluenza 3 C 243 infected in african green monkey Vero cells assessed as inhibition of virus induced cytopathic effect after 24 hrs by MTS assay. The format is functional, organism-based. The following applies: Human respirovirus 3, C 243, Vero.
Data set [6] has as its system Hepatitis C virus. Nature of the data set: Antiviral activity against Hepatitis C virus genotype 1b infected in human HuH7 cells assessed as inhibition of virus induced cytopathic effect after 24 hrs by MTS assay. The class given is functional, organism-based, Hepacivirus hominis. The following applies: Huh-7, 24 h.
Another data set concerns Huh-7. The data set is described as §2. The format is cell-based. The following applies: huh-7.
Data set [7] is described as follows: Selectivity ratio of CC50 for human HuH7 cells to EC50 for Hepatitis C virus genotype 1b. The class given is ADME, cell-based, Huh-7. The following applies: read-out: Ratio CC50/EC50. The essentials: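 Anti-HCV EC50 was measured in a subgenomic HCV replicon cell assay, and CC50 was measured in the host cells of the same assay. The selectivity index was calculated as CC50/EC50.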

For another data set, the system named is HeLa. Nature of the data set: Cytotoxicity against human HeLa cells by MTS assay. The format is cell-based. The essentials:
as §1

A further data set deals with Yellow fever virus. In words: Antiviral activity against Yellow fever virus 17D infected in human HeLa cells assessed as inhibition of virus induced cytopathic effect after 24 hrs by MTS assay. The class given is functional, cell-based.

A word on the IC50: it is the concentration at which inhibition is half-maximal. The term CC50 denotes the concentration that lowers cell viability or growth by half. One may read the EC50 as the midpoint of the concentration-response curve.

`C#C[C@@]1(c2ccc3c(N)ncnn23)O[C@H](COP(=O)(O)OP(=O)(O)OP(=O)(O)O)[C@@H](O)[C@H]1O`: in the data set with Hepatitis C virus [1], it took 232 µM to reach half-maximal inhibition (IC50).

As to `C[C@@]1(c2ccc3c(N)ncnn23)O[C@H](CO)[C@@H](O)[C@H]1O`, the CC50 in the data set on Vero [2] was above 30 µM; in data set [3] it was above 45 µM; in the data set on MDCK, above 30 µM; with Vero [5], above 30 µM; in the data set with MRC5, above 30 µM. The EC50 (with SARS-CoV; in the data set on Influenza A virus; in [4]; in the data set with West Nile virus; in the data set on dengue virus type 2; in the data set on Coxsackievirus A21) was above 30 µM in each case. The EC50 with Human respirovirus 3 was found to be 5.23 µM.

On to `C#C[C@@]1(c2ccc3c(N)ncnn23)O[C@H](CO)[C@@H](O)[C@H]1O`, for which the cytotoxic concentration (CC50) with Vero [2] is above 30 µM; in [3], above 89 µM; with MDCK, above 30 µM; in the data set on Vero [5], above 30 µM; in the data set on MRC5, above 30 µM. Moreover, the EC50 (with SARS-CoV; in the data set with Influenza A virus; in data set [4]; with West Nile virus; in the data set on dengue virus type 2; in the data set on Coxsackievirus A21) was above 30 µM each time. The EC50 was above 89 µM in the data set with Hepatitis C virus [6] and above 30 µM in the data set on Human respirovirus 3.

Consider `C=C[C@@]1(c2ccc3c(N)ncnn23)O[C@H](COP(=O)(O)OP(=O)(O)OP(=O)(O)O)[C@@H](O)[C@H]1O`, for which the half-inhibitory concentration (IC50) in the data set on Hepatitis C virus [1] is 178 µM.

Take `C=C[C@@]1(c2ccc3c(N)ncnn23)O[C@H](CO)[C@@H](O)[C@H]1O`: the CC50 with Vero [2] was above 30 µM; in data set [3], above 89 µM; in the data set on MDCK, above 30 µM; in the data set on Vero [5], above 30 µM; in the data set on MRC5 it was above 30 µM. The EC50 is 14 µM in the data set on SARS-CoV; above 30 µM with Influenza A virus; above 30 µM in data set [4]; above 30 µM in the data set with West Nile virus; above 30 µM in the data set with dengue virus type 2; above 30 µM with Coxsackievirus A21. The values for the EC50 in the data set with Hepatitis C virus [6] and in the data set on Human respirovirus 3 were above 89 µM and above 30 µM, respectively.

With `CC(C)(C)C(=O)SCCOP(=O)(OCCSC(=O)C(C)(C)C)OC[C@H]1O[C@@](C#N)(c2ccc3c(N)ncnn23)[C@H](O)[C@@H]1O`, in the data set with Huh-7, it took 3.2 µM to reach half-maximal cytotoxicity (CC50). The selectivity ratio in [7] amounted to 40. In addition, the EC50 with Hepatitis C virus [6] was 0.085 µM.

`C[C@@]1(c2ccc3c(N)ncnn23)O[C@H](COP(=O)(O)OP(=O)(O)OP(=O)(O)O)[C@@H](O)[C@H]1O` gave an IC50 in the data set on Hepatitis C virus [1] of 20 µM.

`CC(C)(C)C(=O)SCCOP(=O)(OCCSC(=O)C(C)(C)C)OC[C@H]1O[C@@](C)(c2ccc3c(N)ncnn23)[C@H](O)[C@@H]1O` displayed a CC50 in the data set with Huh-7 of 0.73 µM. Also, the selectivity ratio in data set [7] was below 10. Moreover, the 50% effective concentration (EC50) with Hepatitis C virus [6] was found to be 0.078 µM.

As for `N#C[C@@]1(c2ccc3c(N)ncnn23)O[C@H](CO)[C@@H](O)[C@H]1O` [GS-441524], the CC50 is above 30 µM in the data set on Vero [2]; above 30 µM in the data set with HeLa; above 89 µM in [3]; above 30 µM with MDCK; above 30 µM in the data set with Vero [5]; above 30 µM in the data set with MRC5. Further, the EC50 is 2.24 µM in the data set with SARS-CoV; 27.9 µM in the data set with Influenza A virus; above 30 µM in data set [4]; above 30 µM in the data set on West Nile virus; 9.46 µM in the data set on dengue virus type 2; above 30 µM in the data set with Coxsackievirus A21. Also, the EC50 is 11 µM with Yellow fever virus and 1.71 µM in the data set with Human respirovirus 3.

In the data set on Huh-7, `C#C[C@@]1(c2ccc3c(N)ncnn23)O[C@H](COP(=O)(OCCSC(=O)C(C)(C)C)OCCSC(=O)C(C)(C)C)[C@@H](O)[C@H]1O` came in with a CC50 of 26 µM. Moreover, the selectivity ratio in data set [7] was below 10. Also, the EC50 with Hepatitis C virus [6] came out at 6.01 µM.

In the data set with Hepatitis C virus [1], `N#C[C@@]1(c2ccc3c(N)ncnn23)O[C@H](COP(=O)(O)OP(=O)(O)OP(=O)(O)O)[C@@H](O)[C@H]1O` [RDV-TP] displayed an IC50 of 5.6 µM.

`C=C[C@@]1(c2ccc3c(N)ncnn23)O[C@H](COP(=O)(OCCSC(=O)C(C)(C)C)OCCSC(=O)C(C)(C)C)[C@@H](O)[C@H]1O` came in with a CC50 with Huh-7 of 12 µM. Besides, in data set [7], the selectivity ratio is below 10. In the data set on Hepatitis C virus [6], the EC50 was 3.43 µM.
